Hits are enriched below; roughly 3% of the tested compounds scored in any of these assays.
PfHsp90 set2 = inhibits growth of yeast expressing Plasmodium falciparum Hsp90; S. cerevisiae expressing PfHsp90, BacTiter-Glo ATP, 48 h; yeast lacking PDR1 and PDR3 efflux regulators; 310,000 tested, 0.32% active; AID 504621; inhibition, % at 9.4 µM;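 active = every replicate shows inhibition above about 80%, whatever the replicate mean, limit read from the data; inconclusive = mean inhibition reaches the set limit but some replicate falls short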
Glyco luc inh = blocks N-linked glycosylation in D54 reporter cells | D54 ERlucT glycosylation luciferase reporter, 24 h; percent of 100 nM tunicamycin response | reporter increase, % at 12.5 µM | 360,000 tested, 0.23% active | AID 588692;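 active = mean luciferase reporter signal, scaled so untreated is 0 and the glycosylation-blocking control 100, at or above a set limit in every replicate; inconclusive = mean reaches the limit but not every replicate does; inactive = mean below the limit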;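 also: luciferase carries N-glycosylation sites so blocking glycosylation raises the light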
HSF1 activator = increases HSF-1 driven luciferase reporter signal; NIH3T3-HGL HSF-1 luciferase reporter, MG132, 8 h; 100% = twice DMSO control signal; activation, % at 9 µM; 300,000 tested, 1.7% active;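 active = mean replicate activation of at least 50% with a set share of replicates each reaching 50%; inconclusive = only one of those two conditions met; inactive = mean below 50% and too few replicates reaching it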
CaV13 FRET inh = Primary screen for inhibitors of IQ motif and Ca2+-dependent inactivation inhibitor domain binding in CACNA1D, Förster resonance energy transfer in living cells, … | 340,000 tested, 0.098% active | inhibition, % at 12.3 µM | HEK cells, CFP/YFP FRET ICDI-IQ, plate reader, 10 min; percent FRET-ratio fall versus neutral wells;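 active = mean replicate inhibition of at least 30% and at least 1% of replicates passing that level; inconclusive = only one of the two criteria is met; inactive = neither criterion is met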
T cruzi inh = T. cruzi replication inhibition | inhibition, % (test concentration not listed) | AID 1885 | 300,000 tested, 1.4% active | T. cruzi beta-gal in NIH3T3, luminescence, 90 h;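 active = mean inhibition across valid replicates above about 55%, limit read from the data; inconclusive = mean below that limit but half or more replicates reach it; inactive = mean below it, under half of replicates reach it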;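 also: signal also drops with host cell toxicity which is not excluded here; higher percent means less beta-gal luminescence so fewer parasites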
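System: Mouse NIH/3T3 fibroblasts infected with β-gal-expressing T. cruzi Tulahuen C4 | Quantity: NIH/3T3 cells, 5,000 per well | Reagent: 5000 reporter trypomastigotes per well | Dosing: Compound pinned at 50 nL/well, DMSO | Schedule: 3 h host attachment, then at least 90 h co-culture | Detection: GalScreen luminescence, 60 min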
PvdQ inh = blocks Pseudomonas aeruginosa PvdQ acylase activity; 340,000 tested, 0.063% active; inhibition, % at 10 µM; AID 488965; purified PvdQ acylase, fluorescence plate reader; in the data active = inhibition above about 30%, passing the limit was not always enough; inconclusive = no clear call, values can overlap the other calls
Numbers stand for hits; - = inactive; ? = inconclusive; . = no result given.

SMILES	PfHsp90 set2	Glyco luc inh	HSF1 activator	CaV13 FRET inh	T cruzi inh	PvdQ inh
CCOC(=O)c1cnc2ccc(C)cc2c1NCCO	-	-	-	.	-	-
COc1cccc(CSc2nnc(C(F)(F)F)n2Cc2ccc(F)cc2)c1	-	-	87	-	-	-
Cc1cccc(S(=O)(=O)c2c(N)n(/N=C/c3ccco3)c3nc4ccccc4nc23)c1	-	-	-	-	57	-
O=[N+]([O-])c1ccc(Br)c(CN2CCN(c3ncc(Cc4ccccc4)cn3)CC2)c1	.	.	.	-	.	.
N#Cc1c(NC(=O)c2ccccc2Cl)n(Cc2ccccc2)c2nc3ccccc3nc12	-	-	.	-	.	-
O=C(NCc1ccccc1)C(c1ccc(-c2ccccc2)cc1)N1CCN(c2ccccc2F)CC1 (centres undefined)	.	.	.	-	.	.
COc1ccc(S(=O)(=O)Nc2ccccc2OC)cc1NC(=O)Cc1cccs1	-	-	-	-	-	-
Fc1ccc(NC(=S)N2CCn3cccc3C2c2cccnc2)cc1 (centres undefined)	-	-	-	-	71.1	-
Oc1c(C(Nc2ccccn2)c2cccnc2)cc(Cl)c2cccnc12 (centres undefined)	103.0	-	-	-	55.3	-
COc1ccc2ccccc2c1C=NN1CCCCC1	.	-	.	-	.	.
Fc1ccccc1CSc1nnc(-c2cnccn2)n1Cc1ccco1	-	-	67	-	-	-
CC(=O)c1cc2ccc(O)cc2oc1=O	-	-	-	33	-	-
Cc1ccc(Nc2nc(N/N=C\c3ccc4c(c3)OCO4)nc(N3CCOCC3)n2)cc1	-	-	-	-	58.0	-
CC(C)(C)C1CCC(=NNc2ccc(S(N)(=O)=O)cc2[N+](=O)[O-])CC1 (centres undefined)	-	-	-	-	-	-
Cc1ccc(C[n+]2cc(-c3ccc(Cl)cc3)n3c2CCC3)cc1	-	-	.	-	.	-
CCOC(=O)C1=C(C(=O)OCC)C2N(Cc3ccc(Br)cc3)c3ccccc3[C@@]23C[C@@H](C(=O)OC)N(S(=O)(=O)c2ccc(C(F)(F)F)cc2)C3=N1 (some centres undefined)	.	.	.	-	.	.
CSc1ccc(-c2nnn(Cc3ccccn3)n2)cc1	-	-	77	.	-	-
COCC(C)n1c(SCC(=O)Nc2ccc3c(c2)OCCO3)nc2ccccc2c1=O (centres undefined)	-	-	.	-	.	-
COc1ccc(Cl)cc1Cn1c(C)c(C(=O)NCc2ccc3c(c2)OCCO3)sc1=O	.	-	.	-	.	.
CN(C)CCCN1CC(=O)N2CCc3ccc(Br)cc3C2CC1=O (centres undefined)	.	.	.	-	.	.
CCOc1ccc(CNC2CCCc3ccccc32)cc1 (centres undefined)	-	-	-	-	-	38.4
CCCCN(C(=O)c1ccc(S(=O)(=O)N(C)c2ccccc2)cc1)c1c(N)n(CCC)c(=O)[nH]c1=O	-	-	.	-	.	-
C[C@H]1CN([C@@H](C)CO)C(=O)CCCn2nncc2CO[C@@H]1CN(C)C(=O)Nc1ccccc1F	.	.	.	-	.	.
COc1cccc(-c2cc(C(=O)NCc3ccco3)no2)c1	-	-	61	-	-	-
CC(C)[C@H](NS(=O)(=O)c1ccc(F)cc1F)C(=O)N1CCC[C@H]1C(=O)NCc1ccccc1	.	.	.	-	.	.
SMILES	PfHsp90 set2	Glyco luc inh	HSF1 activator	CaV13 FRET inh	T cruzi inh	PvdQ inh
CC(C)(COC(=O)c1ccccc1)N1CC2CCC(C1)O2	-	-	-	.	.	-
Nc1nc(NCCc2ccccc2)nc(NCc2ccccc2)c1[N+](=O)[O-]	-	-	-	-	-	-
CCOc1ccc(NC(=O)c2ccncc2)cc1	-	-	-	.	-	-
C=CCN=C1CC(C)(C)CC(=O)/C1=C(/O)CCC(=O)OC	-	.	-	-	-	-
CC(=O)Nc1ccc(NC(=O)c2ccccc2Sc2ccc([N+](=O)[O-])cc2Cl)cc1	-	-	75.9	-	-	-
COc1ccc(CNC2CCCc3ccccc32)cc1OC (centres undefined)	-	-	-	-	-	-
CC(=O)n1cc([C@@H]2C=C(C(=O)N3CCOCC3)O[C@H](OCc3ccc(CO)cc3)C2)c2ccccc21	-	-	-	-	-	-
CC(=O)CSc1nc2nccnc2[nH]1	.	-	.	-	.	.
NC(=O)C1CCN(C2=C(Cl)C(=O)c3ccccc3C2=O)CC1	-	78	75	-	59	-
O=C(NC1CCCCC1)C1c2ccccc2OCC(=O)N1CCc1ccccc1 (centres undefined)	.	.	.	-	.	.
COc1ccccc1NS(=O)(=O)c1ccc(N/N=C/c2c(C)nn(-c3ccccc3)c2N2CCCC2)c([N+](=O)[O-])c1	-	-	-	-	66	-
Nc1ccn([C@@H]2O[C@H](C(=O)N[C@H](Cc3ccccc3)C(=O)N3CCN(CC(=O)N4CCCC4)CC3)[C@@H](O)[C@H]2O)c(=O)n1	.	.	.	-	.	.
CCOc1cc(OCC)cc(C(=O)N2CCC[C@@H]2C(=O)N2CCC[C@H]2C(=O)NCc2ccccc2)c1	.	.	.	-	.	.
COC(=O)C1=C(C)N(C)C(=NCc2ccccc2C(F)(F)F)NC1CCc1ccccc1 (centres undefined)	.	.	.	-	.	.
Cc1ccccc1OCc1n(CC(=O)OC2CC(C)CCC2C(C)C)c2ccccc2[n+]1C (centres undefined)	-	-	-	-	65	-
COc1ccc(CCNC(=O)c2ccc(NC(=O)CC3SC(N4CCCC4)=NC3=O)cc2)cc1OC (centres undefined)	-	-	.	-	.	-
COc1ccc(-c2csc(-n3cccn3)n2)cc1	-	-	61.3	-	-	-
CCCCn1cnc2c(c(-c3ccccc3)c(-c3ccccc3)n2Cc2ccco2)c1=N	.	-	-	-	-	.
Cc1ccc(NC(=O)c2cc(N3C(=O)CCC3=O)ccc2N2CCOCC2)cc1	-	-	-	-	-	-
Cc1ccc(CNC(=O)Nc2cccs2)cc1	-	-	73	-	-	-
Cc1ccc(S(=O)(=O)c2c(N)n(/N=C/c3ccco3)c3nc4ccccc4nc23)cc1	-	-	-	-	78	-
Cc1ccc(CNC(=O)CCC2CCCN(Cc3cc4ccccc4o3)C2)o1 (centres undefined)	-	-	-	-	56	-
CCN(C(=O)CSc1nc2scc(-c3ccccc3)c2c(=O)n1N)C1CCS(=O)(=O)C1 (centres undefined)	.	-	.	-	.	-
O=c1cc(CN2CCN(C/C=C/c3ccccc3)CC2)c2cc(O)ccc2o1	.	-	-	.	57.7	-
COc1cc(/C=N/Nc2nncn2/N=C/c2ccc(O)c(OC)c2)ccc1O	-	-	-	-	-	-
COc1ccc(CNC2CCSc3ccccc32)cc1OC (centres undefined)	-	-	63	-	-	-
CCOC(=O)c1c(CSc2ccc(CC)cc2)oc2ccc(O)c(CN(C)C)c12	-	-	-	-	63	-
